GPR7 antagonist = blocks human GPR7 receptor signaling. P48145. inhibition, % at 4.4 µM. GPR7-expressing cells, fluorescence antagonist assay. actives 1.1% (n = 290,000); in the data active means inhibition above about 16%, passing the limit was not always enough;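 further: cells stimulated with the agonist NPW; 0% = agonist with vehicle and 100% = vehicle without agonist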
Target sequence (P48145 whole entry, looked up): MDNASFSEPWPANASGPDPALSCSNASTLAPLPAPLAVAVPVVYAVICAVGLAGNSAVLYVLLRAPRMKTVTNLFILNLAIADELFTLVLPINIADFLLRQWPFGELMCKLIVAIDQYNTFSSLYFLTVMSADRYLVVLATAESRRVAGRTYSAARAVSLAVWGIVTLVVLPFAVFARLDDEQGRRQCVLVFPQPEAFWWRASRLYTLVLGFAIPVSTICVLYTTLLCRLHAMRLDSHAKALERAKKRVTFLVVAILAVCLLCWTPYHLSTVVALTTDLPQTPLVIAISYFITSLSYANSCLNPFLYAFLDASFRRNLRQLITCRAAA
TAAR1 agonist = agonists of human TAAR1; Q96RJ0; CHO RD-HGA16 TAAR1, Fluo-8 calcium fluorescence; vehicle wells 0%, saturating PEA agonist 100%; activation, % at 3 µM; actives 0.99% (n = 360,000); AID 624467;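 active means activation above the mean activation of all test compounds in the run plus 3 SD, cut at about 38% in these data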
Target sequence (Q96RJ0 whole entry, looked up): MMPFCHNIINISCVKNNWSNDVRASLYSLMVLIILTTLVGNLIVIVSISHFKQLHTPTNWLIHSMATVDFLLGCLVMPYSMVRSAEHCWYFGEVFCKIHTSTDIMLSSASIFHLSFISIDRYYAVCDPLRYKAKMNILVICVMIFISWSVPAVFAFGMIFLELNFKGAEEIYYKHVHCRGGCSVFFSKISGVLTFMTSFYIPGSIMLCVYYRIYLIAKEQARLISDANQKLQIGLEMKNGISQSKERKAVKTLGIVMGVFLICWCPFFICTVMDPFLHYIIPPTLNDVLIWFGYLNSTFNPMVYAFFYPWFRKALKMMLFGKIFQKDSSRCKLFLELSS
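Repeats: no replicates (n 1) | Material: CHO-derived RD-HGA16 cells with stable Gα16 and human TAAR1 | Technique: Kinetic Fluo-8 calcium fluorescence | Schedule: 17-24 h seeding, 75 min 37 °C dye, 30 min RT | Evaluation: % activation from peak over basal fluorescence ratio, DMSO-to-PEA scaled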
CHO parental Ca = signal in parental CHO cells, OX1R antagonist counter-screen; actives 0.63% (n = 330,000); parental CHO-K1, ATP-induced calcium, Fluo-8 fluorescence; inhibition, % at 5.6 µM;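 active means inhibition above that plate's mean sample inhibition plus 3 SD, cut at about 26% in these data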;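 further: 0% = ATP-challenged DMSO wells and 100% = DMSO wells without ATP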
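Assay system: untransfected parental CHO cell line. Also added: ATP agonist challenge. Dosing: one dose, 5.6 µM nominal. Measured by: Fluo-8 fluorescence. Read-out: % inhibition. Benchmarks: ATP wells versus no-ATP DMSO wells. Repeats: no replicates.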
OX1R antag-1 = blocks the human orexin 1 receptor | O43613 | OX1R-expressing cells, FRET antagonist read-out | inhibition, % at 6.6 µM | actives 1.8% (n = 330,000) | AID 485270; in the data active means inhibition mostly above about 38%, no sharp cut-off; inactive means mostly below about 40%;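 further: 0% = agonist challenge alone and 100% = reference antagonist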
OX1R antag-2 = human HCRTR1 antagonism; O43613; AID 434989; actives 0.43% (n = 330,000); inhibition, % at 5 µM; CHO/OX1R cells, Fluo-8 calcium fluorescence, orexin A;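 active means inhibition above its plate's threshold, mean inhibition of all tested compounds on the plate plus 3 SD, cut at about 37% in these data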;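 further: 0% = orexin A challenge wells and 100% = SB-334867-A antagonist wells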
TAAR1 antagonist = antagonists of human TAAR1. CHO RD-HGA16 TAAR1, Fluo-8 calcium fluorescence, antagonist. actives 1.5% (n = 360,000). Q96RJ0. inhibition, % at 3 µM;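 active means inhibition above a per-plate cutoff, the mean inhibition of test compounds on that plate plus 3 SD, cut at about 49% in these data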;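 further: 0% = DMSO plus EC80 beta-PEA response and 100% = DMSO alone without agonist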
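Material: RD-HGA16 CHO cells with stable hTAAR1 and Gα16; Dosing: single nominal final test compound concentration of 3 µM; Schedule: seeding 17-24 h prior, 75-min 37 °C, 30-min RT dye loading; Detection: kinetic Fluo-8 calcium fluorescence measurement; Measure: % inhibition from peak post-agonist over basal fluorescence ratio; Benchmarks: vehicle and agonist controls.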
TAAR1 ag conf = confirmation of human TAAR1 agonists | shares compounds with TAAR1 agonist | CHO RD-HGA16 TAAR1, Fluo-8 calcium fluorescence; scaled: DMSO 0%, maximal phenethylamine 100% | activation, % at 3 µM | actives 82% (n = 2,400) | AID 651783;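 active means activation above a cutoff set at the run's mean compound activation plus 3 SD, cut at about 39% in these data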
Ga16 ag counter = nonselective agonist in parental cells, TAAR1 agonist counter-screen; shares compounds with TAAR1 agonist; CHO-Ga16 parental, Fluo-8 calcium fluorescence; normalized to maximal ATP response, DMSO zero; activation, % at 3 µM; actives 50% (n = 2,400);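 active means activation above the run cutoff, the mean activation over all tested wells plus 3 SD, cut at about 12% in these data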;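 further: 0% = DMSO wells and 100% = maximal ATP response on the peak over basal ratio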
TAAR1 desensitize = counter-screen for human TAAR1 agonists: agonists that desensitize TAAR1; shares compounds with TAAR1 agonist; CHO RD-HGA16 hTAAR1, Fluo-8 calcium, beta-PEA response inhibition; inhibition, % at 3 µM; actives 46% (n = 2,400); AID 651951;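 active means inhibition above the run cutoff, the mean inhibition of all test compounds plus 3 SD, cut at about 49% in these data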;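 further: beta-PEA stimulus applied at its EC80; loss of beta-PEA calcium signal after compound pretreatment read as receptor desensitization; 0% = DMSO with beta-PEA at EC80 and 100% = DMSO alone without agonist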
Ga16 antag count = nonselective Ga16 antagonist in TAAR1 agonist counter-screen; shares compounds with TAAR1 agonist; CHO-Ga16 ATP-induced calcium, Fluo-8 fluorescence; inhibition, % at 3 µM; actives 39% (n = 2,400);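 active means inhibition above the plate's mean compound inhibition plus 3 SD, computed per plate, cut at about 22% in these data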;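 further: 0% = EC80 ATP with DMSO and 100% = DMSO wells without ATP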
An asterisk follows results filed as active; . = no result shown. A selection: hits, their analogues and other compounds. The true share with any hit is near 4.6%.

SMILES	GPR7 antagonist	TAAR1 agonist	CHO parental Ca	OX1R antag-1	OX1R antag-2	TAAR1 antagonist	TAAR1 ag conf	Ga16 ag counter	TAAR1 desensitize	Ga16 antag count
CCOc1ccc(N2C(=O)CC(SC(=NC)Nc3cccc(OC)c3)C2=O)cc1 (stereo not given)	-3	3	-36	8	-31	26	.	.	.	.
O=C(NCCc1ccccc1)C(=O)NC1CCCCC1	9	7	0	38	-6	-9	.	.	.	.
O=C(c1ccc(Cl)cc1Cl)N1CCN(c2ccc(N3CCOCC3)nn2)CC1	.	0	-16	21	-23	-3	.	.	.	.
C/C=C/c1c(F)c(F)c(Oc2ccc(C(=O)O)cc2)c(F)c1F	7	0	-1	21	-6	20	.	.	.	.
OC(c1cc(C(F)(F)F)nc2c(C(F)(F)F)cccc12)C1CCCCN1 (stereo not given)	.	67*	4	1	-5	50*	68*	44*	60*	54*
Nc1nc(/C=C/c2ccc(F)cc2)nc(-c2ccccc2O)n1	-4	-1	-20	32	-19	27	.	.	.	.
Cc1cccc(OCC(O)CN2CCOCC2)c1 (stereo not given)	17	0	.	.	.	-15	.	.	.	.
CCOC(=O)c1ccc(NC(=O)C(=O)NCC2CCCO2)cc1 (stereo not given)	-14	16	-16	13	-9	-3	.	.	.	.
CC(C)c1ccc(/C=C/C(=O)NC(=S)NN2CCOCC2)cc1	-9	3	.	.	.	-14	.	.	.	.
O=C(/C=C/c1ccc(O)c([N+](=O)[O-])c1)c1ccc2ccccc2c1	-17	66*	6	7	-8	39	32	38*	24	19
COC(=O)c1sc(NC(=S)NC(=O)c2ccccc2C)nc1C	-6	43*	-11	15	-20	29	83*	54*	61*	34*
N/C(=N\OC(=O)CCCN1C(=O)c2ccccc2C1=O)c1ccc(Br)cc1	-3	11	-5	19	-16	14	.	.	.	.
COc1ccccc1CCNC(=O)C(=O)NCC1CCCN1S(=O)(=O)c1ccccc1 (stereo not given)	.	49*	-33	49*	20	59*	72*	8	65*	31*
C=CCN1C=C/C(=C\C=C(C#N)C#N)c2ccccc21	-3	66*	19	32	4	29	74*	8	66*	26*
Cc1nc(-c2ccc(F)cc2)c(CC(=O)N2CCN(S(=O)(=O)c3ccccc3Br)CC2)s1	-4	1	-25	29	-36	13	.	.	.	.
NC(N)=Nc1cc2ccccc2c2ccccc12	-6	.	-10	-2	-3	.	.	3	.	6
Cc1ccc(C(=O)NC(=S)NNC(=O)c2ccccc2O)cc1	-14	114*	-11	-2	4	32	127*	97*	77*	45*
O=C(Nc1ccc(OCc2ccccc2)cc1)c1cccnc1	13	88*	12	42	-1	57*	94*	30*	75*	26*
Cc1ccc(CN2CCN(Cc3cccn3-c3nccs3)CC2CCO)cc1 (stereo not given)	-2	0	5	6	-26	-4	.	.	.	.
CCN(Cc1ccccc1)S(=O)(=O)c1ccc(C(=O)Nc2nnc(-c3ccccc3OC)o2)cc1	-5	43*	-29	6	-26	23	19	28*	39	33*
CN(C)c1ccc(C=NCC2COc3ccccc3O2)cc1 (stereo not given)	1	75*	1	12	-8	13	82*	4	59*	7
CCCCc1c(-c2ccccc2OC)ncn1CCc1cccc(F)c1	.	69*	.	.	.	43	66*	4	74*	21
CCOC(=O)[C@]12CCC=C1N(CCC1=CCCCC1)C(=O)[C@H](CC(=O)NCCc1ccccc1OC)C2	.	.	.	.	.	.	.	1	.	-9
CSc1nc(N)nc(SCC(=O)c2ccc(C)cc2)c1C#N	5	52*	-7	69*	6	54*	15	10	3	8
O=C(NCc1ccccc1Br)c1ccncc1	-2	0	1	36	-8	-15	.	.	.	.
SMILES	GPR7 antagonist	TAAR1 agonist	CHO parental Ca	OX1R antag-1	OX1R antag-2	TAAR1 antagonist	TAAR1 ag conf	Ga16 ag counter	TAAR1 desensitize	Ga16 antag count
COc1ccc(CNC(=O)Nc2nc(C(N)Cc3ccc(F)cc3)cs2)cc1 (stereo not given)	.	57*	.	.	.	59*	70*	34*	66*	59*
COc1ccc2cc(C(c3nnnn3CCc3ccccc3)N3CCCC(C)C3)c(=O)[nH]c2c1 (stereo not given)	-5	54*	-3	13	-22	30	58*	3	18	14
O=C(NCc1cc(C(F)(F)F)ccc1Cl)c1cccc2c1C(=O)c1ccc(N3CCCCC3)cc1S2(=O)=O	.	9	-32	8	-16	36	.	.	.	.
CCCc1cnc(Nc2nc(C(N)Cc3ccc(OC)cc3)cs2)nc1 (stereo not given)	.	48*	.	.	.	16	47*	18*	10	13
O=C(N/C(=C/C=C/c1ccccc1)C(=O)N1CCOCC1)c1ccccc1Cl	-2	4	-18	23	-18	9	.	.	.	.
CC(C)CN(C(=O)COc1ccc(Br)cc1C=O)C1CCS(=O)(=O)C1 (stereo not given)	.	1	-6	7	-12	-7	.	.	.	.
COc1ccc(C(=O)OCC(=O)Nc2c(C)n(C)n(-c3ccccc3)c2=O)cc1	.	0	-11	2	-6	-20	.	.	.	.
CC(c1ccco1)N(C(=O)c1ccccc1NS(=O)(=O)c1ccc(Cl)cc1)c1ccccn1 (stereo not given)	-3	5	-12	32	-3	-3	.	.	.	.
O=C(/C=C/c1ccccc1)NCCS(=O)(=O)N1CCN(c2ccccc2)CC1	.	0	-22	7	-34	9	.	.	.	.
COC(=O)c1cc(NC(=O)c2ccccc2)c(=O)oc1/C=C/Nc1ccc(Oc2ccccc2)cc1	-9	50*	.	.	.	68*	62*	73*	85*	87*
O=C(O)/C=C/C(=O)NCCc1ccc(Cl)cc1	-11	76*	-9	5	-4	44	97*	7	67*	-4
COc1ccccc1CNC(=O)COC(=O)/C=C/c1ccc(OC(F)F)c(OC)c1	.	92*	4	28	-14	78*	47*	23*	57*	23*
